Assays:
Type in all cases: functional, organism-based
Pseudomonas aeruginosa [1] = assay: Susceptibility testing against Pseudomonas aeruginosa ATCC 27853; R=Resistant
Procedure, shortened: (§1)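 Disk diffusion susceptibility profiling of P. aeruginosa reference and clinical isolates against empirically used antipseudomonal antibiotics. Each isolate was categorised as susceptible, intermediate or resistant.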

Pseudomonas aeruginosa [2] = assay: Susceptibility testing against Pseudomonas aeruginosa PAE_NUH01; R=Resistant; procedure, shortened: as §1
Pseudomonas aeruginosa [3] = assay: Susceptibility testing against Pseudomonas aeruginosa PAE_NUH02; R=Resistant; procedure, shortened: as §1
Pseudomonas aeruginosa [4] = assay: Susceptibility testing against Pseudomonas aeruginosa PAE_NUH03; R=Resistant; procedure, shortened: as §1
Pseudomonas aeruginosa [5] = assay: Susceptibility testing against Pseudomonas aeruginosa PAE_NUH04; R=Resistant; procedure, shortened: as §1
Pseudomonas aeruginosa [6] = assay: Susceptibility testing against Pseudomonas aeruginosa PAE_NUH05; R=Resistant; procedure, shortened: as §1
Pseudomonas aeruginosa [7] = assay: Susceptibility testing against Pseudomonas aeruginosa PAE_NUH06; R=Resistant; procedure, shortened: as §1
Pseudomonas aeruginosa [8] = assay: Susceptibility testing against Pseudomonas aeruginosa PAE_NUH07; R=Resistant; procedure, shortened: as §1
Pseudomonas aeruginosa [9] = assay: Susceptibility testing against Pseudomonas aeruginosa PAE_NUH18; R=Resistant; procedure, shortened: as §1
Pseudomonas aeruginosa [10] = assay: Susceptibility testing against Pseudomonas aeruginosa PAE_NUH19; R=Resistant; procedure, shortened: as §1
Pseudomonas aeruginosa [11] = assay: Susceptibility testing against Pseudomonas aeruginosa PAE_NUH21; R=Resistant; procedure, shortened: as §1
Pseudomonas aeruginosa [12] = assay: Susceptibility testing against Pseudomonas aeruginosa PAE_NUH22; R=Resistant; procedure, shortened: as §1
Pseudomonas aeruginosa [13] = assay: Susceptibility testing against Pseudomonas aeruginosa PAE_NUH23; R=Resistant; procedure, shortened: as §1
Pseudomonas aeruginosa [14] = assay: Susceptibility testing against Pseudomonas aeruginosa PAE_NUH24; R=Resistant; procedure, shortened: as §1
Pseudomonas aeruginosa [15] = assay: Susceptibility testing against Pseudomonas aeruginosa PAE_NUH25; S=Susceptible
Procedure, shortened: (§2)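 Disk diffusion susceptibility profiling against a panel of empirically used antipseudomonal antibiotics. Each strain was categorised as susceptible (S) or intermediate (I).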

Pseudomonas aeruginosa [16] = assay: Susceptibility testing against Pseudomonas aeruginosa PAE_NUH17; S=Susceptible; procedure, shortened: as §2
Pseudomonas aeruginosa [17] = assay: Susceptibility testing against Pseudomonas aeruginosa PAE_NUH20; S=Susceptible; procedure, shortened: as §2
Pseudomonas aeruginosa [18] = assay: Susceptibility testing against Pseudomonas aeruginosa PAE_NUH22; S=Susceptible; procedure, shortened: as §2
Pseudomonas aeruginosa [19] = assay: Susceptibility testing against Pseudomonas aeruginosa PAE_NUH23; S=Susceptible; procedure, shortened: as §2
Pseudomonas aeruginosa [20] = assay: Susceptibility testing against Pseudomonas aeruginosa PAE_NUH24; S=Susceptible; procedure, shortened: as §2
Pseudomonas aeruginosa [21] = assay: Susceptibility testing against Pseudomonas aeruginosa PAE_NUH07; I=Intermediate; procedure, shortened: as §1
Pseudomonas aeruginosa [22] = assay: Susceptibility testing against Pseudomonas aeruginosa ATCC 27853; S=Susceptible; procedure, shortened: as §2
Pseudomonas aeruginosa [23] = assay: Susceptibility testing against Pseudomonas aeruginosa PAE_NUH18; S=Susceptible; procedure, shortened: as §2
Pseudomonas aeruginosa [24] = assay: Susceptibility testing against Pseudomonas aeruginosa PAE_NUH19; S=Susceptible; procedure, shortened: as §2
Pseudomonas aeruginosa [25] = assay: Susceptibility testing against Pseudomonas aeruginosa PAE_NUH21; S=Susceptible; procedure, shortened: as §2
Pseudomonas aeruginosa [26] = assay: Susceptibility testing against Pseudomonas aeruginosa PAE_NUH04; S=Susceptible; procedure, shortened: as §2
Pseudomonas aeruginosa [27] = assay: Susceptibility testing against Pseudomonas aeruginosa PAE_NUH05; S=Susceptible; procedure, shortened: as §2
Pseudomonas aeruginosa [28] = assay: Susceptibility testing against Pseudomonas aeruginosa PAE_NUH06; S=Susceptible; procedure, shortened: as §2
Pseudomonas aeruginosa [29] = assay: Susceptibility testing against Pseudomonas aeruginosa PAE_NUH03; S=Susceptible; procedure, shortened: as §2
Pseudomonas aeruginosa [30] = assay: Susceptibility testing against Pseudomonas aeruginosa PAE_NUH25; R=Resistant; procedure, shortened: as §1
Pseudomonas aeruginosa [31] = assay: Susceptibility testing against Pseudomonas aeruginosa PAE_NUH21; I=Intermediate; procedure, shortened: as §2
Pseudomonas aeruginosa [32] = assay: Susceptibility testing against Pseudomonas aeruginosa PAE_NUH22; I=Intermediate; procedure, shortened: as §2
Pseudomonas aeruginosa [33] = assay: Susceptibility testing against Pseudomonas aeruginosa PAE_NUH23; I=Intermediate; procedure, shortened: as §1
Pseudomonas aeruginosa [34] = assay: Susceptibility testing against Pseudomonas aeruginosa PAE_NUH24; I=Intermediate; procedure, shortened: as §1
Pseudomonas aeruginosa [35] = assay: Susceptibility testing against Pseudomonas aeruginosa PAE_NUH01; S=Susceptible; procedure, shortened: as §2
Pseudomonas aeruginosa [36] = assay: Susceptibility testing against Pseudomonas aeruginosa PAE_NUH02; S=Susceptible; procedure, shortened: as §2
Pseudomonas aeruginosa [37] = assay: Susceptibility testing against Pseudomonas aeruginosa PAE_NUH07; S=Susceptible; procedure, shortened: as §2

SMILES | Activity (Pseudomonas aeruginosa [1]) | Activity (Pseudomonas aeruginosa [2]) | Activity (Pseudomonas aeruginosa [3]) | Activity (Pseudomonas aeruginosa [4]) | Activity (Pseudomonas aeruginosa [5]) | Activity (Pseudomonas aeruginosa [6]) | Activity (Pseudomonas aeruginosa [7]) | Activity (Pseudomonas aeruginosa [8]) | Activity (Pseudomonas aeruginosa [9]) | Activity (Pseudomonas aeruginosa [10]) | Activity (Pseudomonas aeruginosa [15]) | Activity (Pseudomonas aeruginosa [16]) | Activity (Pseudomonas aeruginosa [17]) | Activity (Pseudomonas aeruginosa [18]) | Activity (Pseudomonas aeruginosa [19]) | Activity (Pseudomonas aeruginosa [20]) | Activity (Pseudomonas aeruginosa [22]) | Activity (Pseudomonas aeruginosa [23]) | Activity (Pseudomonas aeruginosa [24]) | Activity (Pseudomonas aeruginosa [25]) | other results
COc1cc(Cc2cnc(N)nc2N)cc(OC)c1OC.Cc1cc(NS(=O)(=O)c2ccc(N)cc2)no1 | Resistant | Resistant | Resistant | Resistant | Resistant | Resistant | Resistant | Resistant | Resistant | Resistant | Susceptible | Susceptible | Susceptible |  |  |  |  |  |  |  | Activity (Pseudomonas aeruginosa [11]): Resistant; Activity (Pseudomonas aeruginosa [12]): Resistant; Activity (Pseudomonas aeruginosa [13]): Resistant; Activity (Pseudomonas aeruginosa [14]): Resistant
CC(C)(O/N=C(\C(=O)N[C@@H]1C(=O)N2C(C(=O)[O-])=C(C[n+]3ccccc3)CS[C@H]12)c1csc(N)n1)C(=O)O |  | Resistant | Resistant | Resistant | Resistant | Resistant | Resistant |  |  |  | Susceptible | Susceptible | Susceptible | Susceptible | Susceptible | Susceptible | Susceptible | Susceptible | Susceptible | Susceptible | Activity (Pseudomonas aeruginosa [21]): I
CCN1CCN(C(=O)N[C@@H](C(=O)N[C@@H]2C(=O)N3[C@@H]2SC(C)(C)[C@@H]3C(=O)O)c2ccccc2)C(=O)C1=O.C[C@]1(Cn2ccnn2)[C@H](C(=O)O)N2C(=O)C[C@H]2S1(=O)=O |  | Resistant | Resistant |  |  |  |  | Resistant |  |  | Susceptible | Susceptible | Susceptible | Susceptible | Susceptible | Susceptible | Susceptible | Susceptible | Susceptible | Susceptible | Activity (Pseudomonas aeruginosa [26]): Susceptible; Activity (Pseudomonas aeruginosa [27]): Susceptible; Activity (Pseudomonas aeruginosa [28]): Susceptible; Activity (Pseudomonas aeruginosa [29]): Susceptible
O=C(N[C@H](CO)[C@H](O)c1ccc([N+](=O)[O-])cc1)C(Cl)Cl | Resistant | Resistant | Resistant | Resistant | Resistant | Resistant | Resistant | Resistant | Resistant | Resistant |  | Susceptible | Susceptible |  |  |  |  |  |  |  | Activity (Pseudomonas aeruginosa [30]): Resistant; Activity (Pseudomonas aeruginosa [31]): I; Activity (Pseudomonas aeruginosa [32]): I; Activity (Pseudomonas aeruginosa [33]): I; Activity (Pseudomonas aeruginosa [34]): I
CC(O)[C@H]1C(=O)N2C(C(=O)O)=C(SCCNC=N)C[C@H]12 (single isomer, unassigned) |  |  |  |  |  |  |  |  |  |  | Susceptible | Susceptible | Susceptible | Susceptible | Susceptible | Susceptible | Susceptible | Susceptible | Susceptible | Susceptible | Activity (Pseudomonas aeruginosa [35]): Susceptible; Activity (Pseudomonas aeruginosa [36]): Susceptible; Activity (Pseudomonas aeruginosa [26]): Susceptible; Activity (Pseudomonas aeruginosa [27]): Susceptible; Activity (Pseudomonas aeruginosa [28]): Susceptible; Activity (Pseudomonas aeruginosa [37]): Susceptible; Activity (Pseudomonas aeruginosa [29]): Susceptible

— ChEMBL document CHEMBL1143542, “Structure-activity relationships of bivalent aminoglycosides and evaluation of their microbiological activities” (2005)
